In ChEMBL document CHEMBL1275385, “Discovery and biological evaluation of potent, selective, orally bioavailable, pyrazine-based blockers of the Na(v)1.8 sodium channel with efficacy in a model of neuropathic pain” (Bioorg Med Chem, 2010):
Converted amounts (≈) assume the structure as drawn. The source made the active and inactive calls.

What was measured:
[1] = target: T1, Sodium channel protein type 2 subunit alpha (Homo sapiens, UniProt Q99250); experiment: Inhibition of human recombinant NaV1.2 by electrophysiology
In short: (§1)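 Whole-cell voltage clamp of HEK-293 cells expressing recombinant human Nav1.2. Membrane potential was held at the V1/2 of steady-state inactivation, −60 mV. Compounds came from 10 mM DMSO stocks, diluted in extracellular solution (final DMSO <0.1%) and perfused at 1–2 mL/min at room temperature (21–25 °C). Tested at 1–3 concentrations with 2–6 measurements each; estimates averaged. Single-point data given as % inhibition at 3 µM.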

[2] = target: Sodium channel protein type 10 subunit alpha (Mus musculus, UniProt Q6QIY3); experiment: Inhibition of mouse NaV1.8 expressed in HEK293 cells by isotopic efflux assay; type: cell-based
In short: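 HEK293 cells stably expressing mouse Nav1.8 were loaded overnight with radiotracer, then stimulated. Efflux was read at a single time point on the linear part of the efflux curve. % inhibition = (1 − [test − reference blocker]/[control − reference blocker]) × 100. Eight-point concentration–response curves run in duplicate gave the IC50.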

[3] = Selectivity ratio of IC50 for human NaV1.8 to IC50 for human Nav1.2
Homo sapiens = species on record: Homo sapiens; experiment: Selectivity ratio of IC50 for human NAv1.8 to IC50 for human Nav1.2
In short: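 Ratio of the IC50 values from whole-cell voltage clamp of human Nav1.8 (held at −40 mV) and human Nav1.2 (held at −60 mV), both expressed in HEK-293 cells. Each channel was held at its inactivation V1/2.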

[4] = target: Sodium channel protein type 10 subunit alpha (Homo sapiens, UniProt Q9Y5Y9); experiment: Inhibition of human recombinant NaV1.8 expressed in HEK293 cells by conventional voltage clamp electrophysiology assay; type: cell-based
In short: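 HEK-293 cells stably expressing human Nav1.8 were recorded by conventional whole-cell voltage clamp with the holding potential at the inactivation V1/2, −40 mV. DMSO stocks (10 mM) were diluted into extracellular solution (final DMSO <0.1%) and gravity-perfused at 1–2 mL/min at 21–25 °C. Each compound was run at 1–3 concentrations with 2–6 measurements each; estimates averaged.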

[5] = target: Sodium channel protein type 10 subunit alpha (Rattus norvegicus, UniProt Q62968); experiment: Inhibition of tetrodotoxin-resistant NaV1.8 in rat dorsal root ganglion neurons at holding potential -100 mV by whole-cell patch clamp electrophysiology assay; type: tissue-based
[6] = Aqueous solubility of the compound; type: physicochemical; conditions: buffer
[7] = Clearance in rat microsomes; type: ADME, Liver, Microsome
[8] = target: T1, Sodium channel protein type 2 subunit alpha; experiment: Inhibition of human recombinant NaV1.2 at 3 uM by electrophysiology; in short: as §1
[9] = Cmax in rat at 3 mg/kg, po; type: ADME, organism-based; set-up: dose 3 mg/kg, route oral; conditions: in vivo
[10] = Inhibition of BZD receptor at 10 uM
[11] = target: Beta-2 adrenergic receptor (Homo sapiens) (UniProt P07550); experiment: Inhibition of human adrenergic beta2 receptor at 10 uM
[12] = Oral bioavailability in rat at 3 mg/kg; type: ADME, organism-based; conditions: in vivo
In short: (§2)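 Rat pharmacokinetics (n = 3) after a single 3 mg/kg iv or po dose. Plasma clearance, Vss, half-life and oral bioavailability were derived from plasma exposure.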

[13] = Half life in rat at 3 mg/kg, po; type: ADME, organism-based; set-up: dose 3 mg/kg, route oral; conditions: in vivo; in short: as §2
Rattus norvegicus [14] = experiment: Analgesic activity in po dosed Sprague-Dawley rat L5/L6 spinal nerve injury Chung model of neuropathic pain assessed as reduction of von Frey hair-induced paw withdrawal threshold administered 60 mins before von Frey hair challenge; type: functional
In short: (§3)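 Rats with L5/L6 spinal nerve ligation (Kim and Chung method) dosed orally at 10, 30 or 100 mg/kg, 60 min before von Frey testing of paw withdrawal threshold on the injured and contralateral sides. At least six animals per group, compared with vehicle-treated animals; mean ± SEM, ANOVA with post-hoc tests (P <0.05). ED50 estimated by least-squares linear regression.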

[15] = target: Substance-P receptor (Homo sapiens) (UniProt P25103); experiment: Inhibition of human NK1 receptor at 10 uM
Plasma = experiment: Plasma protein binding in rat; type: ADME, cell-free
[16] = Volume of distribution at steady state in rat at 3 mg/kg, iv; type: ADME, organism-based; set-up: dose 3 mg/kg, route intravenous; conditions: in vivo, read-out: Vdss; in short: as §2
[17] = Half life in rat at 3 mg/kg, iv; type: ADME, organism-based; set-up: dose 3 mg/kg, route intravenous; conditions: in vivo; in short: as §2
[18] = Selectivity ratio of IC50 for tetrodotoxin-resistant NaV1.8 in rat dorsal root ganglion neurons to IC50 for human Nav1.2; type: tissue-based
In short: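 Ratio of the IC50 for native TTX-resistant current in dissociated rat DRG neurons (held at V1/2, −40 mV) to the IC50 for recombinant human Nav1.2 in HEK-293 cells (held at −60 mV).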

Rattus norvegicus [19] = experiment: Analgesic activity in Sprague-Dawley rat L5/L6 spinal nerve injury Chung model of neuropathic pain assessed as reduction of von Frey hair-induced paw withdrawal threshold at 100 mg/kg, po administered 60 mins before von Frey hair challenge; type: functional; in short: as §3

Sequence of Sodium channel protein type 10 subunit alpha (Homo sapiens, UniProt Q9Y5Y9) (Q9Y5Y9 whole entry, the tested form may be a part): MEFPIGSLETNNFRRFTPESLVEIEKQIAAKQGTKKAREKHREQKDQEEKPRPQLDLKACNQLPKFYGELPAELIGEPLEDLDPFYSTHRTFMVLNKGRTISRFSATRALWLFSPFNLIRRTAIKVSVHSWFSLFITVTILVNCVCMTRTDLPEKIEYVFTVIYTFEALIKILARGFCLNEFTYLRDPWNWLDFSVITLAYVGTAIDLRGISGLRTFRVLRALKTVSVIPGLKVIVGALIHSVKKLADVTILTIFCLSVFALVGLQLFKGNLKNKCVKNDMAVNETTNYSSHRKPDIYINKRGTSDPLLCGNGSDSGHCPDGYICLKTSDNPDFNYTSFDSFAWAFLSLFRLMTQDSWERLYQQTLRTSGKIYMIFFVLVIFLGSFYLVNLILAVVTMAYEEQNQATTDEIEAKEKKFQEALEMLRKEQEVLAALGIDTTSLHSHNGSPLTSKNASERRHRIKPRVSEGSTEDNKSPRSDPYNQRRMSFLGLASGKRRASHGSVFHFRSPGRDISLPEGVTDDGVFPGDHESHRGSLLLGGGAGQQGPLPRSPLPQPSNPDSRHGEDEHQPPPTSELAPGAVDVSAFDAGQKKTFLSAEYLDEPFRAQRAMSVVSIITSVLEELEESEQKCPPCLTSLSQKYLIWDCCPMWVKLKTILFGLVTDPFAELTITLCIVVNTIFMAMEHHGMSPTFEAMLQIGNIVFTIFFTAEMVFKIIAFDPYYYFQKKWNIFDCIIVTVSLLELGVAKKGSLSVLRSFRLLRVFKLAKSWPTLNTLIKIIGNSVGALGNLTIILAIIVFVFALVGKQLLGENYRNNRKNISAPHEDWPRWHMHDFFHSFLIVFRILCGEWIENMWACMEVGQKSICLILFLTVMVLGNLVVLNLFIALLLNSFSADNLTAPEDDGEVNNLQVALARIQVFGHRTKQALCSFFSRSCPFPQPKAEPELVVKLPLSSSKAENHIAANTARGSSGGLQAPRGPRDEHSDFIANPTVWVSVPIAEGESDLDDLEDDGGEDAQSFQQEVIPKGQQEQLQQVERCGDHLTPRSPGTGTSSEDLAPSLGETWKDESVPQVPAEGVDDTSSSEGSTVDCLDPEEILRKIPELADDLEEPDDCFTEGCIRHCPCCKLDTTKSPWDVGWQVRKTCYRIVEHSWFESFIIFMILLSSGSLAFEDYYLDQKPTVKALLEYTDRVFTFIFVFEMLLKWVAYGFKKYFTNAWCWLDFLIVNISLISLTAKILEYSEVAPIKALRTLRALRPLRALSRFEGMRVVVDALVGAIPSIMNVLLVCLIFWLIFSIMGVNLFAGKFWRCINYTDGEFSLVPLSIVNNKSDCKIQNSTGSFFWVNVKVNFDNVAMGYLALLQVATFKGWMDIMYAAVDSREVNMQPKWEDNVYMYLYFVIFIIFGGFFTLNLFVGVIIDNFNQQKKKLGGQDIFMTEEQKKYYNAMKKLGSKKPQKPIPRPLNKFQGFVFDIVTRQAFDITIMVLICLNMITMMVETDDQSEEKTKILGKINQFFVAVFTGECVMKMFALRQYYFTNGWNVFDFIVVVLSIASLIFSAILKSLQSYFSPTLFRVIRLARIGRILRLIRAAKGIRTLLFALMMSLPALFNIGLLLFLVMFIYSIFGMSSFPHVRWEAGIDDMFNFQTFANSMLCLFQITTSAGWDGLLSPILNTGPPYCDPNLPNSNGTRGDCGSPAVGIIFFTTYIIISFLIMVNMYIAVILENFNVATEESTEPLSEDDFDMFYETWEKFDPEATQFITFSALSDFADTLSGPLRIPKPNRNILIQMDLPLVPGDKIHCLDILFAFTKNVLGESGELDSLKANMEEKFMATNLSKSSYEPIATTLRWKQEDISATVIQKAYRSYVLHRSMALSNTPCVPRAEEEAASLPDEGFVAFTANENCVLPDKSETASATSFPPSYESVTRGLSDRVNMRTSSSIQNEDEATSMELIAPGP
Sequence of Sodium channel protein type 10 subunit alpha (Rattus norvegicus, UniProt Q62968) (Q62968 whole entry): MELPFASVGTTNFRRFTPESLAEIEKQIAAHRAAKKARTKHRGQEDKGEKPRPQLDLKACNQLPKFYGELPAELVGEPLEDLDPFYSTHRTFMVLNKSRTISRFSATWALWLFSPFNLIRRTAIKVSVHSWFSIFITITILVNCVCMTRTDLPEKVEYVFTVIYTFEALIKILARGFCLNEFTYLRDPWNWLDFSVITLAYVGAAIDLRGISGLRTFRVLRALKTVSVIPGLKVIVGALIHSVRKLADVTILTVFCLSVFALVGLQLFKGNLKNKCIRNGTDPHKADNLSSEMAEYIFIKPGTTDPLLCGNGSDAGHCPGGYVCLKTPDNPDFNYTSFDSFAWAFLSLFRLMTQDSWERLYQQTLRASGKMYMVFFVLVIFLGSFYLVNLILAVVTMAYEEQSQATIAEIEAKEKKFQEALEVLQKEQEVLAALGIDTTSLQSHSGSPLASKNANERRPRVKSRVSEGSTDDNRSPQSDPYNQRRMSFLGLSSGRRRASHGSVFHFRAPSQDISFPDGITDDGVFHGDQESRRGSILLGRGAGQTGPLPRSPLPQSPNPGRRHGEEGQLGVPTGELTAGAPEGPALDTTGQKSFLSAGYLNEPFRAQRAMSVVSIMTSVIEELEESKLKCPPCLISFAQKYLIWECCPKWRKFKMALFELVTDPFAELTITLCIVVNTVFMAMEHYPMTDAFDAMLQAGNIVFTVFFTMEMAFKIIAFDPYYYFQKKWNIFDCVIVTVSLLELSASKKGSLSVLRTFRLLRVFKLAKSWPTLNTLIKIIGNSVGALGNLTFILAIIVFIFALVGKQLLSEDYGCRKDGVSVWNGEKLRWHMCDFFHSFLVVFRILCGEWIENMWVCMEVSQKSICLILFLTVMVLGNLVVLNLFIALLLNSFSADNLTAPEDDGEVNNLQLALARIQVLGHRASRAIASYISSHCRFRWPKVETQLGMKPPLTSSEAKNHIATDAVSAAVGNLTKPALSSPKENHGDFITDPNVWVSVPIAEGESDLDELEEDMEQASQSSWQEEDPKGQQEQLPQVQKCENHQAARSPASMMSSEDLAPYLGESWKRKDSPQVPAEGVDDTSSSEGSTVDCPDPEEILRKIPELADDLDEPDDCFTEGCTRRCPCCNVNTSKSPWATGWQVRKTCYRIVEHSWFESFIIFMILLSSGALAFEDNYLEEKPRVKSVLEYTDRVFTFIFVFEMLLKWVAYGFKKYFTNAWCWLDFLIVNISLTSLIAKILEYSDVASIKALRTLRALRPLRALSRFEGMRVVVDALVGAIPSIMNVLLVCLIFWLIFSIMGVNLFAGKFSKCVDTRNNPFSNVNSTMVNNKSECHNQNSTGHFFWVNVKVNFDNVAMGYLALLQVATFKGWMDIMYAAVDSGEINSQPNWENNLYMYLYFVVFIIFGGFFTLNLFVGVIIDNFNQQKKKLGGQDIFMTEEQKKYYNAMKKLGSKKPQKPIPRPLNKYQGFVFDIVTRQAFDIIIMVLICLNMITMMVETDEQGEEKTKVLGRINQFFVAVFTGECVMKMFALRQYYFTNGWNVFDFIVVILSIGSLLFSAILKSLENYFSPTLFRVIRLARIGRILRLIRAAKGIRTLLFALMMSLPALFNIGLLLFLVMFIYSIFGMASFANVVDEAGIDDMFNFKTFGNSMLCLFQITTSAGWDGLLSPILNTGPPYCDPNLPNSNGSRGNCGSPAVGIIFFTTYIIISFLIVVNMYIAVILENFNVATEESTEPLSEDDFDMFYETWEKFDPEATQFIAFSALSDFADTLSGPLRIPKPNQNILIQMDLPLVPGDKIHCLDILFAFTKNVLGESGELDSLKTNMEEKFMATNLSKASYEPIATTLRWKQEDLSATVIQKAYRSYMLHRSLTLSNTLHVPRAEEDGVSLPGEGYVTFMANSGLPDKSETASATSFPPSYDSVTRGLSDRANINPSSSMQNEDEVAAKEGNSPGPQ
Sequence of Substance-P receptor (Homo sapiens) (P25103 whole entry): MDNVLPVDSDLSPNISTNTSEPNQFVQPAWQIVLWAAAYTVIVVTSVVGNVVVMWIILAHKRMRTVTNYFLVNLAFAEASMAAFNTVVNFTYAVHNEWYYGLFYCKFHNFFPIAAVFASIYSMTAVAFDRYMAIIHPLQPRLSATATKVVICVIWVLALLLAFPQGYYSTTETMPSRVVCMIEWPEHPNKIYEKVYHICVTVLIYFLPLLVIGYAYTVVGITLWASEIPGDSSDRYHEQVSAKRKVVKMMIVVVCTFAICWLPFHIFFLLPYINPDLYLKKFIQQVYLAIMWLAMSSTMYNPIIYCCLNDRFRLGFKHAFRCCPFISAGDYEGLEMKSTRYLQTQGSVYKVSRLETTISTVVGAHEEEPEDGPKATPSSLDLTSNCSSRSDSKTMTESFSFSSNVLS
Sequence of Beta-2 adrenergic receptor (Homo sapiens) (P07550 whole entry, looked up): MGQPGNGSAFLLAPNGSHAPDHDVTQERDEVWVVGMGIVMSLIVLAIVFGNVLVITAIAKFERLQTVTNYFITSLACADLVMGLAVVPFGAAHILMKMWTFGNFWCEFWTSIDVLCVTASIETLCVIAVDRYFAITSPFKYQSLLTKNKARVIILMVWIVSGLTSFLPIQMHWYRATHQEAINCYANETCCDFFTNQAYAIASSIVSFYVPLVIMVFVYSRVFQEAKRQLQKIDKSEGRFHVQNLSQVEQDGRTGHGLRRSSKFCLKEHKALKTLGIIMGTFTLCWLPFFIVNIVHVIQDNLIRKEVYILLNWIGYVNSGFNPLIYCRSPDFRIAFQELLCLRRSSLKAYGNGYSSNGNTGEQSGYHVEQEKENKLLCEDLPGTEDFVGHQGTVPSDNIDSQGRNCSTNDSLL

| SMILES | IC50 [1] [nM] | IC50 [2] [nM] | IC50 [4] [nM] | IC50 [5] [nM] | solubility [6] [µg/mL] | CL [7] [µL/min] | also measured |
| --- | --- | --- | --- | --- | --- | --- | --- |
| O=C(NCCc1ccc(Cl)cc1)c1cncc(-c2ccc(Cl)cc2)n1 | 1000 | 2680 | 19 | 360 | < 0.1 | – | Ratio IC50 [3]: 53; Ratio IC50 (Homo sapiens): 53 |
| COc1cc(NC(=O)c2cncc(-c3ccc(Cl)cc3)n2)cc(OC)c1 | 6200 | 1070 | 6 | 190 | < 0.1 | – | Ratio IC50 (Homo sapiens): > 1000 |
| O=C(NCc1cccnc1)c1cncc(-c2ccc(Cl)cc2)n1 | – | 11000 | – | – | 1 (≈ 3.08 µM) | – | – |
| CCOc1ccc(-c2cncc(C(=O)NCc3ccccc3C)n2)cc1 | 470 | 110 | 2 | 19 | 0.14 (≈ 0.403 µM) | 630 | – |
| O=C(NCc1cccnc1N1CCOCC1)c1cncc(-c2ccc(Cl)cc2)n1 | – | 2500 | 37 | 280 | 2.7 (≈ 6.59 µM) | 410 | inhibition [8]: 11% |
| O=C(NCc1cccnc1N1CCOCC1)c1cncc(-c2ccc(OC(F)(F)F)cc2)n1 | 1500 | 480 | 19 | 85 | > 50 | – | Cmax [9]: 150 ng/mL; inhibition [10]: > 60%; Ratio IC50 (Homo sapiens): 79; inhibition [11]: > 60%; clearance [7]: 98 µL/min; bioavailability [12]: 18.2%; half-life [13]: 1.6 h; Activity (Rattus norvegicus [14]): Dose-dependent effect; ED50 (Rattus norvegicus [14]): 78 mg/kg; inhibition [15]: > 60%; Activity (Plasma): 93.2%; Vd [16]: 3.3 L/kg; half-life [17]: 1.9 h |
| Cc1cccc(NC(=O)c2cncc(-c3ccc(OC(F)(F)F)cc3)n2)c1 | 2200 | 66 | 5 | 16 | < 0.1 | – | – |
| Cc1ccccc1CNC(=O)c1cncc(-c2ccc(OC(F)(F)F)cc2)n1 | 1200 | 240 | 18 | 170 | – | – | – |
| CC(C)Oc1cccc(NC(=O)c2cncc(-c3ccc(C#N)cc3)n2)c1 | 9100 | 730 | 49 | 130 | 0.08 (≈ 0.223 µM) | 120 | – |
| O=C(NCc1cccnc1N1CCCC1)c1cncc(-c2ccc(Cl)cc2)n1 | 1000 | 210 | 30 | 550 | 0.65 (≈ 1.65 µM) | – | – |
| CCOc1ccc(-c2cncc(C(=O)Nc3cc(C)cc(C)c3)n2)cc1 | 360 | 56 | 2 | 12 | < 0.1 | – | – |
| O=C(NCc1ccncc1N1CCOCC1)c1cncc(-c2ccc(Cl)cc2)n1 | – | 4140 | 320 | – | – | – | – |
| Cc1cc(C)cc(NC(=O)c2cncc(-c3ccc(Cl)cc3)n2)c1 | 5000 | 490 | 3 | 52 | < 0.1 | 83 | Ratio IC50 (Homo sapiens): > 1000; Ratio IC50 [18]: > 1600 |
| Cc1cc(C)cc(NC(=O)c2cncc(-c3ccc(OC(F)(F)F)cc3)n2)c1 | – | 58 | – | – | < 0.1 | – | inhibition [8]: 93% |
| Cc1cc(C)cc(NC(=O)c2cncc(-c3ccc(C#N)cc3)n2)c1 | 1600 | 470 | 8 | 84 | 0.03 (≈ 0.0914 µM) | 140 | inhibition [10]: inactive; inhibition [11]: inactive; bioavailability [12]: 0%; inhibition in vivo at 100 mg/kg (Rattus norvegicus [19]): < 20%; inhibition [15]: inactive; Activity (Plasma): 55.2%; Vd [16]: 5.1 L/kg; half-life [17]: 1.6 h |
| Cc1cccc(NC(=O)c2cncc(-c3ccc(Cl)cc3)n2)c1 | 8200 | 960 | 6 | 280 | < 0.1 | – | Ratio IC50 (Homo sapiens): > 1000 |
| Cc1ccccc1CNC(=O)c1cncc(-c2ccc(Cl)cc2)n1 | – | 1340 | 27 | 110 | < 0.1 | – | inhibition [8]: 2% |
| O=C(NCc1cnccc1N1CCOCC1)c1cncc(-c2ccc(Cl)cc2)n1 | – | 29100 | – | – | – | – | – |
| O=C(NCc1cccnc1Cl)c1cncc(-c2ccc(OC(F)(F)F)cc2)n1 | 3900 | 1030 | 99 | 90 | – | 143 | – |
| O=C(Nc1cccnc1)c1cncc(-c2ccc(Cl)cc2)n1 | – | 18000 | – | – | – | – | – |
| CCOc1ccc(-c2cncc(C(=O)Nc3cccc(C)c3)n2)cc1 | 1000 | 650 | 1 | 68 | < 0.1 | – | – |
| COc1cc(NC(=O)c2ccc(-c3ccc(Cl)cc3)o2)cc(OC)c1 | – | – | – | – | < 0.1 | 140 | – |
| Cc1ccccc1CNC(=O)c1cncc(-c2ccc(C#N)cc2)n1 | 1000 | 9400 | 150 | 450 | 0.35 (≈ 1.07 µM) | – | – |
